Assay results from ChEMBL document CHEMBL4477204, “Tetrahydroisoquinoline-Derived Urea and 2,5-Diketopiperazine Derivatives as Selective Antagonists of the Transient Receptor Potential Melastatin 8 (TRPM8) Channel Receptor and Antiprostate Cancer Agents” (J Med Chem, 2016).
The source made the active and inactive calls. The calls are words filed in the database; no cut-off is given here.

How the values were obtained:
[1] = target: Transient receptor potential cation channel subfamily V member 1 (Homo sapiens, UniProt Q8NER1); assay: Antagonist activity at recombinant human TRPV1 expressed in HEK293 cells assessed as inhibition of capsaicin-induced intracellular calcium accumulation up to 10 uM […] preincubated for 5 mins followed by capsaicin addition by Fluo-4-AM probe-based spectrofluorimetric assay; type: cell-based
Method in brief: (§1)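 HEK-293 cells stably expressing the listed TRP channel (human TRPV1; rat TRPM8, TRPA1, TRPV2, TRPV3 or TRPV4) were Fluo-4-AM loaded (4 µM, 1 h, 25 °C) and suspended in Tyrode's buffer pH 7.4. Compound was added 5 min before agonist: icilin 0.25 µM (TRPM8), capsaicin 0.1 µM (TRPV1), AITC 100 µM (TRPA1), LPC 3 µM (TRPV2), thymol 100 µM (TRPV3), 4α-PDD 1 µM (TRPV4). Agonist alone was taken as 100%. IC50 from sigmoidal fit, at least triplicate.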

[2] = test system: LNCaP; assay: Induction of apoptosis in human LNCAP cells assessed as increase in caspase3/7 activity at 10 uM after 72 hrs by caspase-glo 3/7 chemiluminescence assay relative to control; type: functional
Method in brief: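 LNCaP cells were cultured 72 h with 10 µM compound or vehicle, then washed with PBS. Caspase-Glo 3/7 reagent was added to 1×10^4 cells/assay, incubated 1 h at room temperature in the dark, and luminescence was read. Vehicle blank was subtracted; runs were in triplicate. Camptothecin 0.1 µg/mL plus anti-Fas 0.2 µg/mL for 24 h served as the apoptosis reference.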

[3] = target: T1, Heat sensitive channel TRPV3 (Rattus norvegicus, UniProt Q4QYD9); assay: Antagonist activity at recombinant rat TRPV3 expressed in HEK293 cells assessed as inhibition of thymol-induced intracellular calcium accumulation preincubated for 5 mins followed by thymol addition by Fluo-4-AM probe-based spectrofluorimetric assay; type: cell-based; method in brief: as §1
T1 sequence (Q4QYD9 whole entry): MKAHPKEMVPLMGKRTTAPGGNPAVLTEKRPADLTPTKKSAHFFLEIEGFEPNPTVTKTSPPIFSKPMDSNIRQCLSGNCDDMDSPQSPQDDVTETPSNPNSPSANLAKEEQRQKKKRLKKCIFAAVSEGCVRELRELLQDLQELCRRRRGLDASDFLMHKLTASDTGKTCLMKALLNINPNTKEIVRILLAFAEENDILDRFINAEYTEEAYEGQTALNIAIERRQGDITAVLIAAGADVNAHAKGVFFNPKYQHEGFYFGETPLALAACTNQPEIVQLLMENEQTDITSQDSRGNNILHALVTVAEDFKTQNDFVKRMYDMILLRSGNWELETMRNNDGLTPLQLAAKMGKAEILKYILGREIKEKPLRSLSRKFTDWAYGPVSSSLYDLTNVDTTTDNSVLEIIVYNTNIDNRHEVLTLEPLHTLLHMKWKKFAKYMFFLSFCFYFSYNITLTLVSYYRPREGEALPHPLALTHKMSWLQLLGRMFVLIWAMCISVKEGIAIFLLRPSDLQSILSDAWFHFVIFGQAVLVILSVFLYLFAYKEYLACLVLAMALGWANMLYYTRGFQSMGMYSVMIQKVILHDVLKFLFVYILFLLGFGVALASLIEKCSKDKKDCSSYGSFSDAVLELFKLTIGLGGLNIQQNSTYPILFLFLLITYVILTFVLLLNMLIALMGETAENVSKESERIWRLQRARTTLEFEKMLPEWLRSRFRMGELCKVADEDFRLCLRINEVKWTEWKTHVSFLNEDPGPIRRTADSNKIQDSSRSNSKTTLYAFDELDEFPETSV

[4] = target: T2, Transient receptor potential cation channel subfamily V member 2 (Rattus norvegicus, UniProt Q9WUD2); assay: Antagonist activity at recombinant rat TRPV2 expressed in HEK293 cells assessed as inhibition of LPC-induced intracellular calcium accumulation preincubated for 5 mins followed by LPC addition by Fluo-4-AM probe-based spectrofluorimetric assay; type: cell-based; method in brief: as §1
T2 sequence (Q9WUD2 whole entry): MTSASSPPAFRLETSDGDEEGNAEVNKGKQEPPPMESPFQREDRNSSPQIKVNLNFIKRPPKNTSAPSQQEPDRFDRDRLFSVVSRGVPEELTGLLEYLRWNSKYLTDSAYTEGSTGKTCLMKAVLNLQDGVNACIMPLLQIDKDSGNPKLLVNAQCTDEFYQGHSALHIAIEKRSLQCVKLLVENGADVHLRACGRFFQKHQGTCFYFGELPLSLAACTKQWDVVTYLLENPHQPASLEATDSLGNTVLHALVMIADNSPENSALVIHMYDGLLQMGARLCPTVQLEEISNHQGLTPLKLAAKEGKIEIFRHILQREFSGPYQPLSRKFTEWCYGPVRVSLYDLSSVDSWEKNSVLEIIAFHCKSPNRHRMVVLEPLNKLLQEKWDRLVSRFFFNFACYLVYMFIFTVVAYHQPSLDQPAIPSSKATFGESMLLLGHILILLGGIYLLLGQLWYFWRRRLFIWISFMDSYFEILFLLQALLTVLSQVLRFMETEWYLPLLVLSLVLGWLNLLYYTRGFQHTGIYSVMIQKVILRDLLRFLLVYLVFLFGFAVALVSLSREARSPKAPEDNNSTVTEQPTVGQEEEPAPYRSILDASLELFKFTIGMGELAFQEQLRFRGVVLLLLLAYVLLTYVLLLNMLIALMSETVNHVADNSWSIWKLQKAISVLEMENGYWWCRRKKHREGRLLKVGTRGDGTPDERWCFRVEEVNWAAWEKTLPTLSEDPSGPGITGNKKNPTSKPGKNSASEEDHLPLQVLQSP

[5] = test system: LNCaP; assay: Cytotoxicity against human LNCAP cells assessed as inhibition of cell growth at 10 uM after 72 hrs by trypan blue assay; type: functional; conditions: for inhibition of growth at 10 µM: read-out: GI
Method in brief: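 LNCaP cells were grown in RPMI-1640 with 10% FBS and given a daily dose of compound for 72 h. Cells were then counted in a Burker chamber, with cell number also estimated from dsDNA content at 4 pg DNA/cell. Dead cells were scored with 0.4% trypan blue. Statistics used ANOVA with Bonferroni's test.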

[6] = target: Transient receptor potential cation channel subfamily A member 1 (Rattus norvegicus, UniProt Q6RI86); assay: Antagonist activity at recombinant rat TRPA1 expressed in HEK293 cells assessed as inhibition of AITC-induced intracellular calcium accumulation preincubated for 5 mins followed by AITC addition by Fluo-4-AM probe-based spectrofluorimetric assay; type: cell-based; method in brief: as §1
[7] = target: Transient receptor potential cation channel subfamily V member 4 (Rattus norvegicus, UniProt Q9ERZ8); assay: Antagonist activity at recombinant rat TRPV4 expressed in HEK293 cells assessed as inhibition of 4alphaPDD-induced intracellular calcium accumulation preincubated for 5 mins followed by 4alphaPDD addition by Fluo-4-AM probe-based spectrofluorimetric assay; type: cell-based; method in brief: as §1
[8] = target: T3, Heat sensitive channel TRPV3 (Rattus norvegicus) (UniProt Q4QYD9); assay: Antagonist activity at recombinant rat TRPV3 expressed in HEK293 cells assessed as inhibition of thymol-induced intracellular calcium accumulation up to 10 uM preincubated for 5 mins followed by thymol addition by Fluo-4-AM probe-based spectrofluorimetric assay; type: cell-based; method in brief: as §1
T3 sequence (whole entry): T1 sequence (Q4QYD9 whole entry)

Transient receptor potential cation channel subfamily V member 1, sequence (Q8NER1 whole entry): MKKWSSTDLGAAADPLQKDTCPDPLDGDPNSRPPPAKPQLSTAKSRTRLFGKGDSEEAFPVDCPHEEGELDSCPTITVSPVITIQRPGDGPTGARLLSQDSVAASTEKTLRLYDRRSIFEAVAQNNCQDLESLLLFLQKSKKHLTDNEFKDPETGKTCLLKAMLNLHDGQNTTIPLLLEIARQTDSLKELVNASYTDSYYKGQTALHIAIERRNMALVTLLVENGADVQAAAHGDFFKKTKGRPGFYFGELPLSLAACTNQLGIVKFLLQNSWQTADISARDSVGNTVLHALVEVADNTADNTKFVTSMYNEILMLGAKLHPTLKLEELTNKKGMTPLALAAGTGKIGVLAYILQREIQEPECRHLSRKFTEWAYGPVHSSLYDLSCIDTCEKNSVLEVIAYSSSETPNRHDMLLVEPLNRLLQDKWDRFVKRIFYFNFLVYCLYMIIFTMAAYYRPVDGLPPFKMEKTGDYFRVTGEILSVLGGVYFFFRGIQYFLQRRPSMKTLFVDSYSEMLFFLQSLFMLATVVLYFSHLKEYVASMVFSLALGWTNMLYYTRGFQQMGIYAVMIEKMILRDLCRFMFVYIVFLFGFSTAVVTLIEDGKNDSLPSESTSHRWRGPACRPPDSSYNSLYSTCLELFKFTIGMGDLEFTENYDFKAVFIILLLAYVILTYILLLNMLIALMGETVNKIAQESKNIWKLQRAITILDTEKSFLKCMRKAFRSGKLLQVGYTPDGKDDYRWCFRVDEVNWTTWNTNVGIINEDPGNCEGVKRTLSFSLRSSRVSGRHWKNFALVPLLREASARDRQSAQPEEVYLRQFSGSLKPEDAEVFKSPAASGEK
Transient receptor potential cation channel subfamily A member 1, sequence (Q6RI86 whole entry): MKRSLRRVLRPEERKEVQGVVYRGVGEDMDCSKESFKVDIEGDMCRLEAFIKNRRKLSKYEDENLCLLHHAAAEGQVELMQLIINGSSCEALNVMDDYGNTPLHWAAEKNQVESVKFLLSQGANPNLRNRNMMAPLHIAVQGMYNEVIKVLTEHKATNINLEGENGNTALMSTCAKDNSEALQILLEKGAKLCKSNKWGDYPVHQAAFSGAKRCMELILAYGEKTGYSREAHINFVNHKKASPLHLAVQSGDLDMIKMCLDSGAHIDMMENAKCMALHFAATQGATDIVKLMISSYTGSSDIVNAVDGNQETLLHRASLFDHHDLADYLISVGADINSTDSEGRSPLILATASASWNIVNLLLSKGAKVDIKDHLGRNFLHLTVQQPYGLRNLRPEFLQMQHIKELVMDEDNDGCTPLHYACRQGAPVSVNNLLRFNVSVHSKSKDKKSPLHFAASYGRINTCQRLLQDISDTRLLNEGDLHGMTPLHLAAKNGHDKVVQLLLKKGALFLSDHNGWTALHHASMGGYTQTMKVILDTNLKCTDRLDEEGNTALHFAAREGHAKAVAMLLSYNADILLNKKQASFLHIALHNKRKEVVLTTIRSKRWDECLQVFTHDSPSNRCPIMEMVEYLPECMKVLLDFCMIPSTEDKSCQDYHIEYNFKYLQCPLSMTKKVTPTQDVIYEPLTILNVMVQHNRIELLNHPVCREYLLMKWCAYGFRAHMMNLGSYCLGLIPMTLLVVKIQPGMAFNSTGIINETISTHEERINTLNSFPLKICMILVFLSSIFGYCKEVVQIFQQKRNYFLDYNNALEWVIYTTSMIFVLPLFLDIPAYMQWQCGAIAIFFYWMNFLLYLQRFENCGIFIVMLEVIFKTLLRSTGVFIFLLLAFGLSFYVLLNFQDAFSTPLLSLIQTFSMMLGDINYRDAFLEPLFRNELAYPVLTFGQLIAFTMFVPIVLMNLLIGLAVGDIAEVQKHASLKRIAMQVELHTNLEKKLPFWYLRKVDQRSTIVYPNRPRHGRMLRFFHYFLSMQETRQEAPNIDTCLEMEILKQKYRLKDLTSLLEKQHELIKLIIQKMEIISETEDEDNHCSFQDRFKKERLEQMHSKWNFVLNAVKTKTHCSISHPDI
Transient receptor potential cation channel subfamily V member 4, sequence (Q9ERZ8 whole entry): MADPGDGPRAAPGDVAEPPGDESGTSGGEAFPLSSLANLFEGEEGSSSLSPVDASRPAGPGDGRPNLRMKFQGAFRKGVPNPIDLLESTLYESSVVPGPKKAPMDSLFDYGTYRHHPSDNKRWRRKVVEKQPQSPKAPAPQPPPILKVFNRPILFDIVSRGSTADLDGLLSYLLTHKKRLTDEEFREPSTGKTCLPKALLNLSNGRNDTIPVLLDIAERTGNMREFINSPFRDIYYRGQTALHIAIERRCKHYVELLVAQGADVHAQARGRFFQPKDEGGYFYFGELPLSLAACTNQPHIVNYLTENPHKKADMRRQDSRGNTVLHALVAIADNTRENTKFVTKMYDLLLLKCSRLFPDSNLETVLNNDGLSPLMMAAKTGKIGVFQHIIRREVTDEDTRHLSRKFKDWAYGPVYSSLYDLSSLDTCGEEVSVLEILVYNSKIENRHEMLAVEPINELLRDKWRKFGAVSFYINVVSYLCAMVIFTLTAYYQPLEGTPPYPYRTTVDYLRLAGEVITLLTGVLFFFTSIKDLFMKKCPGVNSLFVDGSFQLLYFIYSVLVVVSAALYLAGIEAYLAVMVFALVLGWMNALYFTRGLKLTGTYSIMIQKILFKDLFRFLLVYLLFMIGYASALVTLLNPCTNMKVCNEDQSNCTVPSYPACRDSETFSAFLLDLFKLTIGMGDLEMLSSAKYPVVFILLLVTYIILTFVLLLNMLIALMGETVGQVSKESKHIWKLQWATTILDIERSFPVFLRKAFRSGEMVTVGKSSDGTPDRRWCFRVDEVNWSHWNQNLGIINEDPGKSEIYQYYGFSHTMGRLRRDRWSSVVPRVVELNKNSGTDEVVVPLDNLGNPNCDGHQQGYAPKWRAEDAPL

| inhibition [1] | IC50 [3] | IC50 [4] | IC50 [6] | IC50 [7] | inhibition [8] | Structure (SMILES) | Activity [2] | growth inhibition (GI) [5] | inhibition of growth at 10 µM [5] |
| --- | --- | --- | --- | --- | --- | --- | --- | --- | --- |
| inactive | 34.3 µM | 12.4 µM | 14.2 µM | > 100 µM | inactive | COc1cc(/C=C2\NC(=O)[C@@H]3Cc4c(OC)c(C)c(OC)c(OC)c4[C@@H](c4ccccc4)N3C2=O)c(OC)c(C)c1OC | 200% | Active | – |
| inactive | > 100 µM | 51.9 µM | 10 µM | 82.6 µM | inactive | COc1cc2c(cc1OC)[C@H](c1ccccc1)N(C(=O)N1CCc3cc(OC)c(OC)cc3[C@@H]1c1ccccc1)CC2 (racemic) | 220% | Active | – |
| inactive | 72.9 µM | 94.3 µM | 16.4 µM | 96.2 µM | inactive | COc1cc2c(cc1OC)[C@H](c1ccc(F)cc1)N(C(=O)N1CCc3cc(OC)c(OC)cc3[C@@H]1c1ccc(F)cc1)CC2 (racemic) | 198% | – | 64.3% |
| inactive | > 100 µM | 54.9 µM | 23.9 µM | 81.5 µM | inactive | COc1cc2c(cc1OC)[C@H](c1ccc(Cl)cc1)N(C(=O)N1CCc3cc(OC)c(OC)cc3[C@@H]1c1ccc(Cl)cc1)CC2 (racemic) | 190% | – | 50.4% |
